Assay results from different studies.
Each line is one published result; the experiments were not run side by side.
Target: Cyclin-dependent kinase 11B (CDK11B, Homo sapiens, UniProt P21127)
Method: competition with immobilised ligand

SMILES | test | setting | remaining binding
O=C(NCCCN1CCOCC1)c1ccc(Nc2ncc(Cl)c(-c3ccc(Cl)s3)n2)cc1 | binding | 1 µM | 33%
c1cncc(-c2cccc(Nc3nccc(NC4CCCCC4)n3)c2)c1 | binding | 10 µM | 80%
O=C(Nc1c[nH]nc1C(=O)NC1CCNCC1)c1cc(F)cc(F)c1 | binding | 1 µM | 86%
C[C@@H]1CCN(c2nccc(-c3cnn4ncccc34)n2)C1 | binding | 1 µM | 97%
COc1ccc2cc(OCC3(C(=O)O)CN(C(=O)c4ccc(F)cc4)C3)ccc2c1 | cell-free assay | 1 µM | 100%
CN(C)c1nccc(-c2cnc3ncccn23)n1 | binding | 1 µM | 100%
CSc1cccnc1N1CCN(Cc2nc3ccccc3[nH]2)CC1 | cell-free assay | 1 µM | 100%
C=CC(=O)N1CCC(C(=O)NCC(=O)N2CCN(c3nc(-c4cnc(N)nc4C(F)F)nc(N4CCOCC4)n3)CC2)CC1 | binding | 1 µM | 100%
O=C(c1ccc(Nc2nccc(-c3cc4ccccc4s3)n2)cc1)N1CCC(N2CCCC2)CC1 | binding | 1 µM | 71%
COc1ncc2cc3ccccc3nc2c1C#N | cell-free assay | 5 µM | 100%
CN(C)c1ncc(F)c(-c2cnn3ncccc23)n1 | binding | 1 µM | 100%
CN(c1ccnc(CNc2nc(Nc3ccc4c(c3)CC(=O)N4)ncc2C(F)(F)F)n1)S(C)(=O)=O | cell-free assay | 1 µM | 91%
COc1cnc(Nc2cccc(S(N)(=O)=O)c2)nc1N1CCN(c2ccccc2)C(=O)C1 | binding | 1 µM | 100%
CC(=O)N1CCC(c2ccc(C(=O)NC(=N)N)cc2C(F)(F)F)CC1 | cell-free assay | 1 µM | 100%
COc1ccnn2ncc(-c3ccnc(N(C)C)n3)c12 | binding | 1 µM | 100%
COc1cnc(Nc2cccc(S(N)(=O)=O)c2)nc1N1CCN(c2ccccc2)CC1 | binding | 1 µM | 99%
O=C(NCCCN1CCOCC1)c1ccc(Nc2nccc(-c3cc4ccccc4s3)n2)cc1 | binding | 1 µM | 57%
N[C@H]1CCN(c2nccc(-c3cnn4ncccc34)n2)C1 | binding | 1 µM | 100%
Cc1c(NC(=O)c2cc(C(N)=O)nc3cc(F)ccc23)c(C(F)(F)F)nn1Cc1ccc(C#N)cc1 | cell-free assay | 1 µM | 94%
c1cnn2ncc(-c3ccnc(N4CCC45COC5)n3)c2c1 | binding | 1 µM | 91%
N#CC1(c2ccccn2)CCN(Cc2cc(C(=O)N3CCCC3)c(=O)n3ccccc23)CC1 | cell-free assay | 1 µM | 80%
